This is an account of results in ChEMBL document CHEMBL3045880, “Design and syntheses of novel N-(benzothiazol-5-yl)-4,5,6,7-tetrahydro-1H-isoindole-1,3(2H)-dione and N-(benzothiazol-5-yl)isoindoline-1,3-dione as potent protoporphyrinogen oxidase inhibitors” (J Agric Food Chem, 2011).

Test [1] relates to Brassica juncea. The experiment in a line: Herbicidal activity against Brassica juncea assessed as growth inhibition at 150 g/ha postemergence treatment measured after 15 days by Greenhouse test. Type of test: functional. To be noted: post-emergence, 360 h, read-out: GI. In outline:
(§1)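 Test compounds were made up as 100 g/L emulsifiable concentrates (DMF solvent, Tween-80 emulsifier) and diluted with water. About 20 seeds were sown 1–3 cm deep in clay soil (pH 6.5, 1.6% organic matter) in 9.5 cm pots, kept at 15–30 °C and 50% RH. Postemergence spray was applied to dicots at the 2-leaf stage and monocots at the 1-leaf stage. Controls were untreated and solvent-treated. Injury was scored visually at 15 days, with three replicates.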

The test system of test [2] is Setaria faberi. The experiment in a line: Herbicidal activity against Setaria faberi (Giant Foxtail) assessed as growth inhibition at 150 g/ha postemergence treatment measured after 15 days by Greenhouse test. Type of test: functional. To be noted: post-emergence, 360 h, read-out: GI. In outline: as §1
Test [3] addresses T1, Protoporphyrinogen oxidase (Homo sapiens) (UniProt P50336).
T1 sequence (whole entry): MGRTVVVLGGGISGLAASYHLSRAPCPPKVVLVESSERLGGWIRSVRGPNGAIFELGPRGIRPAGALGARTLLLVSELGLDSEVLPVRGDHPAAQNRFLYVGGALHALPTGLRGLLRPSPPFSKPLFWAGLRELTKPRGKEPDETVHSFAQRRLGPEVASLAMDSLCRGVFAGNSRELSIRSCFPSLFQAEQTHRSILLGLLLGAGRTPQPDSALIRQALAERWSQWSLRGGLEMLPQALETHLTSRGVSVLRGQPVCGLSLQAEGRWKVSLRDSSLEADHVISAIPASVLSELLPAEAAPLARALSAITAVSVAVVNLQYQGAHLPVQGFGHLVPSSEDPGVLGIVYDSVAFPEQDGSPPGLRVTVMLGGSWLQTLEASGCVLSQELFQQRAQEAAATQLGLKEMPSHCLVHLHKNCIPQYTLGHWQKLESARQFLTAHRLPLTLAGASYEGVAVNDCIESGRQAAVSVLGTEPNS
The experiment in a line: Inhibition of Homo sapiens (human) recombinant protoporphyrinogen oxidase by fluorescence detection.

For test [4], the system named is Digitaria sanguinalis. The experiment in a line: Herbicidal activity against Digitaria sanguinalis (hairy crabgrass) assessed as growth inhibition at 150 g/ha postemergence treatment measured after 15 days by Greenhouse test. Type of test: functional. To be noted: post-emergence, 360 h, read-out: GI. In outline:
as §1

Test [5] deals with Amaranthus retroflexus. The experiment in a line: Herbicidal activity against Amaranthus retroflexus assessed as growth inhibition at 150 g/ha postemergence treatment measured after 15 days by Greenhouse test. Type of test: functional. To be noted: post-emergence, 360 h, read-out: GI. In outline:
as §1

Test [6] deals with Eclipta prostrata. The experiment in a line: Herbicidal activity against Eclipta prostrata assessed as growth inhibition at 150 g/ha postemergence treatment measured after 15 days by Greenhouse test. The class given is functional. To be noted: post-emergence, 360 h, read-out: GI. In outline: as §1
Test [7] relates to Echinochloa crus-galli. The test is described as follows: Herbicidal activity against Echinochloa crus-galli (barnyard grass) assessed as growth inhibition at 150 g/ha postemergence treatment measured after 15 days by Greenhouse test. To be noted: post-emergence, 360 h, read-out: GI. The class given is functional. In outline:
as §1

The subject of test [8] is Abutilon theophrasti. The experiment in a line: Herbicidal activity against Abutilon theophrasti (velvetleaf) assessed as growth inhibition at 150 g/ha postemergence treatment measured after 15 days by Greenhouse test. To be noted: post-emergence, 360 h, read-out: GI. Type of test: functional. In outline: as §1

Consider `COC(=O)CSc1nc2cc(N3C(=O)C4=C(CCCC4)C3=O)c(Cl)cc2s1`, for which the inhibition of growth at 150 g/ha in test [1] is under 50%; in test [2], under 50%; in test [4] it was under 50%; in test [5], 60%; in test [6], 60%; in test [7], under 50%. For the same compound, in test [3], the Ki was 3920 nM.
Turning to `CCOC(=O)C(C)Sc1nc2cc(N3C(=O)C4=C(CCCC4)C3=O)c(Cl)cc2s1` (stereo not given), the inhibition of growth at 150 g/ha in test [1] is under 50%; in test [2] it was under 50%; in test [4], under 50%; in test [5] it was 60%; in test [6], 60%; in test [7] it was under 50%. Besides, the Ki in test [3] was 800 nM.
With `CCOC(=O)Sc1nc2cc(N3C(=O)c4ccccc4C3=O)c(F)cc2s1`, the inhibition of growth at 150 g/ha is under 50% in test [2]; under 50% in test [4]; 80% in test [5]; 80% in test [6]; 80% in test [8]; under 50% in test [7]. For the same compound, the Ki in test [3] turned out to be 510 nM.
With `CCOC(=O)C(C)Sc1nc2cc(N3C(=O)C4=C(CCCC4)C3=O)c(F)cc2s1` (stereo not given), the inhibition of growth at 150 g/ha in test [1] came to 80%; in test [2], 60%; in test [4], 60%; in test [5] it was 80%; in test [6] it was 80%; in test [7], 60%. Further, in test [3], the Ki worked out at 290 nM.
Regarding `CCCOC(=O)CSc1nc2cc(N3C(=O)C4=C(CCCC4)C3=O)c(F)cc2s1`, the inhibition of growth at 150 g/ha in test [1] was 60%; in test [2] it was under 50%; in test [4], 60%; in test [5] it was 80%; in test [6], 80%; in test [7] it was 60%. In test [3], the Ki came to 280 nM.
For the compound `CCOC(=O)C(C)Sc1nc2cc(N3C(=O)c4ccccc4C3=O)c(Cl)cc2s1` (stereo not given), the Ki in test [3] is 85900 nM.
Take `CCOC(=O)Sc1nc2cc(N3C(=O)C4=C(CCCC4)C3=O)c(Cl)cc2s1`: the inhibition of growth at 150 g/ha in test [1] was under 50%; in test [2], under 50%; in test [4] it was under 50%; in test [5] it was 50%; in test [6] it was 50%; in test [7], under 50%. For the same compound, the Ki in test [3] was 470 nM.
As for `CC(C)OC(=O)CSc1nc2cc(N3C(=O)C4=C(CCCC4)C3=O)c(F)cc2s1`, the inhibition of growth at 150 g/ha in test [1] is 60%; in test [2] it was 50%; in test [4] it was 60%; in test [5], 80%; in test [6], 80%; in test [7], 60%. Also, in test [3], the Ki came out at 210 nM.
Turning to `CCOC(=O)CCSc1nc2cc(N3C(=O)C4=C(CCCC4)C3=O)c(Cl)cc2s1`, the inhibition of growth at 150 g/ha in test [1] was 60%; in test [2] it was under 50%; in test [4], under 50%; in test [5], 60%; in test [6], 60%; in test [7], under 50%. Also, the Ki in test [3] was 320 nM.
`CCOC(=O)C(C)Sc1nc2cc(N3C(=O)c4ccccc4C3=O)c(F)cc2s1` (stereo not given): the Ki in test [3] was 132000 nM.
Take `CC(C)OC(=O)CSc1nc2cc(N3C(=O)c4ccccc4C3=O)c(F)cc2s1`: the inhibition of growth at 150 g/ha in test [2] is under 50%; in test [4], under 50%; in test [5], 80%; in test [6], 60%; in test [8], 80%; in test [7], under 50%. The inhibitory constant (Ki) in test [3] was 1500 nM.
Turning to `CCOC(=O)CCSc1nc2cc(N3C(=O)C4=C(CCCC4)C3=O)c(F)cc2s1`, the inhibition of growth at 150 g/ha in test [1] was 80%; in test [2], under 50%; in test [4], 50%; in test [5], 80%; in test [6] it was 80%; in test [7] it was 50%. The Ki in test [3] came to 110 nM.
Regarding `CCOC(=O)CSc1nc2cc(N3C(=O)C4=C(CCCC4)C3=O)c(Cl)cc2s1`, the inhibition of growth at 150 g/ha in test [1] was under 50%; in test [2], under 50%; in test [4], under 50%; in test [5], 80%; in test [6], 60%; in test [7], under 50%. The Ki in test [3] amounted to 1660 nM.
`COC(=O)Sc1nc2cc(N3C(=O)C4=C(CCCC4)C3=O)c(Cl)cc2s1`: the inhibition of growth at 150 g/ha is under 50% in test [1]; under 50% in test [2]; under 50% in test [4]; 60% in test [5]; 60% in test [6]; under 50% in test [7]. Also, the Ki in test [3] amounted to 520 nM.
On to `CCOC(=O)CCSc1nc2cc(N3C(=O)c4ccccc4C3=O)c(Cl)cc2s1`, for which, in test [3], the Ki was 3760 nM.
As to `CCOC(=O)CCSc1nc2cc(N3C(=O)c4ccccc4C3=O)c(F)cc2s1`, the Ki in test [3] turned out to be 5520 nM.
`CCOC(=O)CSc1nc2cc(N3C(=O)C4=C(CCCC4)C3=O)c(F)cc2s1`: the inhibition of growth at 150 g/ha is under 50% in test [1]; 60% in test [2]; 60% in test [4]; 80% in test [5]; 50% in test [6]; 60% in test [7]. For the same compound, the inhibition constant Ki in test [3] came out at 250 nM.
For `COC(=O)CSc1nc2cc(N3C(=O)c4ccccc4C3=O)c(F)cc2s1`, in test [3], the Ki turned out to be 2250 nM.
`CCOC(=O)C(C)(C)Sc1nc2cc(N3C(=O)C4=C(CCCC4)C3=O)c(Cl)cc2s1`: the inhibition of growth at 150 g/ha in test [1] is under 50%; in test [2] it was under 50%; in test [4], under 50%; in test [5], 80%; in test [6] it was 60%; in test [7] it was under 50%. In test [3], the Ki is 1660 nM.
As for `CCCOC(=O)CSc1nc2cc(N3C(=O)c4ccccc4C3=O)c(F)cc2s1`, the inhibition of growth at 150 g/ha in test [2] was 50%; in test [4], under 50%; in test [5] it was 80%; in test [8], 80%; in test [7], under 50%. In addition, the Ki in test [3] was 1240 nM.
`CC(C)(C)OC(=O)CSc1nc2cc(N3C(=O)C4=C(CCCC4)C3=O)c(F)cc2s1`: the inhibition of growth at 150 g/ha was 80% in test [1]; under 50% in test [2]; 60% in test [4]; 80% in test [5]; 80% in test [6]; under 50% in test [7]. The Ki in test [3] stood at 180 nM.
As for `COC(=O)Sc1nc2cc(N3C(=O)C4=C(CCCC4)C3=O)c(F)cc2s1`, the inhibition of growth at 150 g/ha in test [1] is 80%; in test [2], under 50%; in test [4], under 50%; in test [5], 80%; in test [6] it was 80%; in test [7] it was under 50%. For the same compound, in test [3], the Ki worked out at 80 nM.
On to `CCOC(=O)CCCSc1nc2cc(N3C(=O)C4=C(CCCC4)C3=O)c(Cl)cc2s1`, for which the inhibition of growth at 150 g/ha in test [1] is under 50%; in test [2], under 50%; in test [4] it was under 50%; in test [5] it was 80%; in test [6], 60%; in test [7], under 50%. Moreover, the Ki in test [3] is 750 nM.

Usually Ki stands for a dissociation constant, usually derived from enzyme kinetics or from competition with a known ligand.
